For 167 variants, yeast fitness results are on record in the RNAGym collection of RNA variant scans (doi:10.1126/science.aae0568).

This sample holds only a part of the variants without activity.

To fix the notation:
B1: tRNA (parent)
chain: GUUCCGUUGGCGUAAUGGUAACGCGUCUCCCUCCUAAGGAGAAGACUGCGGGUUCGAGUCCCGUACGGAACG

Variants of B1 are the subject of the data set. As to the kind of experiment: yeast fitness relative to wild type (ratio to wild type); higher = fitter; tRNA-Arg(CCU), competitive growth, 37 C, YPD. The procedure, abridged:
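Gene amplicons from the start population and from each of six end populations were read by 100-nucleotide paired-end sequencing. Those end populations came from pooled Saccharomyces cerevisiae strains carrying tRNA-Arg(CCU) gene variants at the native locus, competed in YPD at 37°C for 24 hours. Fitness relative to wild type was worked out from changes in genotype frequencies. Genotypes needed ≥ 100 starting reads, and estimates < 0.5 were set to 0.5.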
Take A57U A70G: the yeast fitness was 0.753.
As for U7A U8A G10C C27G C34G C55U A57G, the yeast fitness was no more than 0.5.
As for U2G C11U A15U U47A, the yeast fitness worked out at 0.578.
In the case of U19A A36G C46A, the yeast fitness is 0.69.
For the variant C29U C31A A69U, the yeast fitness stood at 0.627.
For the variant C46G G63A A65U, the yeast fitness amounted to 0.721.
In the case of C11U C49G C55G C61G it was no more than 0.5; in that of C22G G52C G58C A65U, 0.592; in that of G17C C30U A36G G67U A70G, no more than 0.5.
Turning to A14C U16G, the yeast fitness was 0.609.
For C33U A42U G68A A70G, the yeast fitness came to 0.534.
In the case of A36C C49G, the yeast fitness was found to be 0.56.
For U19G U59C A69C the value was 0.658.
For G23A C33G C49A U54G A65G the value was 0.617.
For the variant G48C C49U A70U, the yeast fitness worked out at 0.724.
For U3A G12C U13C A69U the value was 1.13; for C4U G44C A70C, 0.782; for C5G U13C A21C G63C A69C, no more than 0.5.
In the case of A15G U26G it was 0.703.
In the case of A15G G17C C33A C46A G52A it was no more than 0.5; in that of C5U C11U C61G G63C, 0.546.
As to C5U U19C A21U C31U A42G A43U A65C, the yeast fitness was no more than 0.5.
As for C24U C60G A70C, the yeast fitness amounted to 0.562.
Take C4U A36C U54C: the yeast fitness was no more than 0.5.
With A21U C24U C66U, the yeast fitness is no more than 0.5.
For C5U G10C A21U C22U U32C C46U the value was no more than 0.5.
Turning to C61U U64A A69G, the yeast fitness was found to be 0.597.
With C11U C27A C46A A70U, the yeast fitness was no more than 0.5.
As for G17A C49A U54A, the yeast fitness was found to be 0.614.
Take A14C G23C A36U A70U: the yeast fitness was no more than 0.5.
In the case of A15G G39A it was 0.959.
Regarding U16C U26G C61U, the yeast fitness is no more than 0.5.
Take A15G C34U A42G C49A: the yeast fitness was no more than 0.5.
On to U2C C31U A57U, for which the yeast fitness came to 0.535.
Take C5G C31A A37C G48A G58C: the yeast fitness came to 0.565.
Consider G6C C11G A15C G25C C27G C30G G38C A40G, for which the yeast fitness was no more than 0.5.
As to C24U U26G G41A A57U, the yeast fitness worked out at 0.641.
U3G G25A A45U C62A: the yeast fitness was no more than 0.5.
In the case of U8A G18C C24A C27U U32C U54G C55U it was no more than 0.5.
On to U32C A40U A70U, for which the yeast fitness was determined as 0.784.
Take A14C U16A G41C G63C A65U: the yeast fitness was 0.586.
As to C24G C30U C34A C60U, the yeast fitness was no more than 0.5.
In the case of C31U A40C, the yeast fitness was 0.937.
For the variant G6C G18C A21G A40U C49U C61U A70G, the yeast fitness worked out at 0.564.
For U19A A43G A57C A65U the value was no more than 0.5; for C24G A37C U59C C62U G68U, no more than 0.5; for A20C U32A A37U, no more than 0.5.
In the case of G12C G25A A43C it was 0.639; in that of G10A C33U A40G C55G A65C, no more than 0.5.
Take C4G A15C G50C U54C: the yeast fitness was no more than 0.5.
Consider U32C C34A C62A, for which the yeast fitness is 0.591.
Regarding G25A G44C C61G, the yeast fitness was 0.526.
With G17A G51A G56C G58C, the yeast fitness was no more than 0.5.
In the case of C5U A45C C55U G68C it was 0.57; in that of C4G G48A C49U G50A G51C U64A A70C, no more than 0.5.
For G23C C31U C49U, the yeast fitness is 0.58.
For the variant G10A C22U C27U C33U A43U U54C, the yeast fitness was no more than 0.5.
For A21G C22U A36G U53C A57C A69U the value was no more than 0.5; for U16A C30U, 0.817; for G9C A14U A69G, no more than 0.5.
Consider C5U C31G G48C G58A, for which the yeast fitness is no more than 0.5.
As for A20G C30A G48A U53G, the yeast fitness stood at 0.505.
Take C5G U26C: the yeast fitness is 0.803.
Turning to U3C C31U A69U, the yeast fitness was found to be 0.782.
As to U7C U26C G41C C46A, the yeast fitness is no more than 0.5.
With U13C C60G A69C, the yeast fitness is no more than 0.5.
Turning to G6C G12A C31A A43G, the yeast fitness was no more than 0.5.
With C5A C11G G38C G58C, the yeast fitness is no more than 0.5.
In the case of U13A U16A C24G C33G C62G, the yeast fitness was no more than 0.5.
For C11G C24G C55U A65U the value was no more than 0.5; for U3A U16A C22U U35A A36C G38U G48C, no more than 0.5.
In the case of U2A C24U C30U C34U G52A C61A it was no more than 0.5; in that of A40U A57G, 0.881.
As to G23C U32C, the yeast fitness turned out to be 0.72.
In the case of U3C A69C, the yeast fitness amounted to 0.967.
Regarding C4U C30U G38A G68C, the yeast fitness is no more than 0.5.
Regarding A14G U19A, the yeast fitness is 0.809.
For U3A U64G, the yeast fitness is 0.831.
C31G A40G C46A U54C C55G: the yeast fitness is no more than 0.5.
For U7A A42U the value was 0.696.
Take G44C U64G: the yeast fitness was found to be 0.653.
C22G C46A C62U G63A: the yeast fitness came out at 0.651.
For C11G A69U, the yeast fitness was 0.608.
G17C U53G: the yeast fitness was no more than 0.5.
In the case of C11G A36G G39A G56A, the yeast fitness is no more than 0.5.
Regarding C5G U13G A20U A37G G52C G68A, the yeast fitness was no more than 0.5.
For U3C C49A G51C the value was 0.694; for A21U G56A G67U A69C, no more than 0.5; for U3A C27G C31U C33U A42C, no more than 0.5.
For U7A C66G, the yeast fitness turned out to be 0.62.
For C4U U19C A40U the value was 0.674.
Turning to C4U C30A A70G, the yeast fitness was determined as 0.769.
With G41C G48A C66A, the yeast fitness is 0.583.
For the variant A43U G50C C60A, the yeast fitness is no more than 0.5.
In the case of U3A C4G G9A C11G U53A C66U it was no more than 0.5.
In the case of U35A G67A it was 0.714; in that of A21G A36U C49A, no more than 0.5.
Consider U8C G44A G48A C49A U59A, for which the yeast fitness was 0.524.
Turning to C5G G17A G38A A40G A69U, the yeast fitness is no more than 0.5.
On to A45C C46U U64C, for which the yeast fitness came out at 0.79.
Regarding A57U A69C, the yeast fitness stood at 0.69.
For the variant U2A C22G G63A, the yeast fitness was determined as 0.568.
In the case of U2G A45U C49U C61G it was no more than 0.5.
Turning to C31G C55A, the yeast fitness was found to be 0.605.
As for C22G G38C C60U, the yeast fitness is no more than 0.5.
As for U7A G51C G56C C61A, the yeast fitness is no more than 0.5.
Take C4G G6A G10C U19A C24G A43G C61G A70U: the yeast fitness is no more than 0.5.
Turning to C11U G38A A43C A65C, the yeast fitness is no more than 0.5.
In the case of G6C G25A A37U it was no more than 0.5; in that of C4G C24A, 0.634; in that of C11G G18U C22U C33U A43G, no more than 0.5.
A42U C60U: the yeast fitness was determined as 0.769.
For C31U C33A A69U the value was no more than 0.5; for C5U A45C C62U, 0.768; for U13A A42C G68C, 0.529.
For C4A C33A G39C C49U U54A A70U the value was no more than 0.5.
As for G23A C31U C33G, the yeast fitness turned out to be 0.523.
For G25A C62A A70U, the yeast fitness is 0.678.
Consider U3C A40U G58A, for which the yeast fitness stood at 1.02.
On to A37U U53A G58C, for which the yeast fitness was no more than 0.5.
As for A14C A20U C31A, the yeast fitness is no more than 0.5.
For C33A A57U C66U, the yeast fitness was found to be 0.555.
In the case of C5A G12A A45G G67A it was no more than 0.5; in that of C11G C24A U28G, no more than 0.5; in that of U3A C11G G23C, 0.501.
In the case of C31U A43U G48A U53A it was 0.587; in that of U13C A14U A36U G38A A43U G67A, no more than 0.5.
Take U26C U47C: the yeast fitness was determined as 0.952.
U8A C29A G39A: the yeast fitness is no more than 0.5.
Regarding U19A C24U C33U C49U, the yeast fitness is no more than 0.5.
As to G6A C22G A37G U47A A70C, the yeast fitness was no more than 0.5.
For C11U A36G G41A C49U G63A the value was no more than 0.5; for C27G A40G G51A, 0.541; for G12A C30U, 0.836.
G23A C24A C31A A36G G44A C60U C62A: the yeast fitness was no more than 0.5.
As for C27G A37U C49G U64C A69C, the yeast fitness was no more than 0.5.
Consider G10C G23A A45C U54C, for which the yeast fitness came out at 0.58.
On to G6C U35A, for which the yeast fitness was found to be 0.876.
As to G25A G48C G52C C55U, the yeast fitness was no more than 0.5.
For the variant G6A C60G A70C, the yeast fitness is 0.531.
For the variant G10A C27G C60A, the yeast fitness was no more than 0.5.
In the case of C62U G63A A70C it was 0.583; in that of C49G C61U, 0.719; in that of G9A C11G U13C C27A C29U, no more than 0.5.
Consider C5U C24U A42C A57U G63C, for which the yeast fitness is no more than 0.5.
Turning to U7C G50A, the yeast fitness was found to be 0.684.
As for C11U C31U U47C, the yeast fitness is 0.78.
With C31U A37G A45C C62G, the yeast fitness was found to be 0.593.
In the case of A20G A57U, the yeast fitness came to 0.649.
For G39C A43G G48C C49A G50A the value was no more than 0.5; for G17A C61U, 0.924; for G48C G51C A57U G68C, no more than 0.5.
U8C U35G: the yeast fitness stood at 0.693.
Regarding C4U G25A A36G, the yeast fitness worked out at 0.641.
Turning to G12C C60G, the yeast fitness stood at 0.641.
In the case of C11A A21U A43U A57G, the yeast fitness was no more than 0.5.
For U35C G39C, the yeast fitness is 0.747.
As to U3A G25C C34U G41A C49G, the yeast fitness is no more than 0.5.
On to G18A C34A U47C, for which the yeast fitness was no more than 0.5.
For C24U U53C C60G the value was no more than 0.5; for C22G G23A G38A G68C, 0.572; for A14U C27A, 0.76.
Regarding U8G U26C, the yeast fitness worked out at 0.592.
As for C4U C11A G39A G51A, the yeast fitness is no more than 0.5.
Regarding U7C U32A U53A, the yeast fitness is 0.576.
U35C A45U G68A: the yeast fitness was 0.668.
In the case of G9A C34U G44C A45C C66G it was no more than 0.5.
